The results in this text go back to PubChem BioAssay AID775 (SRMLSC, 2007).

The whole screen tested about 130,000 compounds, of which about 900 (0.69%) were called active. The sample as a whole holds a higher share of actives than the screen did. A number with no mark means an inactive call.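 How the source made its calls: active means inhibition above a set limit, placed 3 SD over the median of all compounds (cut at about 26% in these data); inactive means the rest.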

The nature of the test: rescue of nicotinamide-shortened yeast lifespan – S. cerevisiae, OD615, primary screen (AID 775).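 Further: 0% = nicotinamide-treated wells and 100% = cells grown without nicotinamide.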 Conditions: S. cerevisiae growth with nicotinamide, at 10 µM, active compounds read high, deaD strain in restrictive glucose medium. The gist of the method: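 System: Modified budding yeast, DeaD strain | Buffer or medium: Restrictive glucose medium | Also added: 1.5 mM nicotinamide | Doses: 10 µM single point, 0.25% DMSO | Schedule: 48 h compound exposure at 30 °C, humidified | Detection: Absorbance at 615 nm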
As for `COC(=O)c1ccc(C(=O)OC)c(NC(=S)N2CCN(c3ccc(F)cc3)CC2)c1`, the inhibition of the nicotinamide effect is -4.39%.

In the case of `O=C(Nc1ccc2ccccc2c1)/C(=C\c1ccc2c(c1)OCO2)NC(=O)c1ccco1`, the inhibition of the nicotinamide effect was 2.64%.

Turning to `CNC(=S)N1CCN(c2ccccn2)CC1`, the inhibition of the nicotinamide effect is 1.57%.

For `O=C(O)c1cccc(N2C(=O)Nc3ccccc3N2O)c1`, the inhibition of the nicotinamide effect was 4.66%.

Turning to `CCOC(=O)C(C)Sc1nnc(CSc2nc3nc(C)cc(C)n3n2)o1` (configuration not stated), the inhibition of the nicotinamide effect was -1.15%.

In the case of `NS(=O)(=O)c1ccc(CNC(=O)c2ccc(Cl)cc2[N+](=O)[O-])cc1`, the inhibition of the nicotinamide effect is 3.9%.

Turning to `C/C(=N/NC(=O)c1ccc(Br)o1)c1ccc(C)o1`, the inhibition of the nicotinamide effect is -2.27%.

For the compound `O=C(COC(=O)c1cc(=O)[nH]c2ccccc12)Nc1nc(-c2cccc(Br)c2)cs1`, the inhibition of the nicotinamide effect was -0.45%.

`Cc1cc(C=O)c(C)n1-c1ccc(NC2CCCCC2)c([N+](=O)[O-])c1`: the inhibition of the nicotinamide effect was -25.3%.

On to `CC(=C1C(=O)c2ccccc2C1=O)N1CCN(c2ccccn2)CC1`, for which the inhibition of the nicotinamide effect was 54.4% (active).

`CCC1=NN(C(=O)Cc2ccc([N+](=O)[O-])cc2)C(O)(c2ccc(Br)cc2)C1` (configuration not stated): the inhibition of the nicotinamide effect is 3.83%.

For the compound `CC1(C)CC(=O)C(N=Nc2ccc(S(=O)(=O)N3CCCCCC3)cc2)=C(O)C1`, the inhibition of the nicotinamide effect was -0.81%.

On to `Cc1[nH]c2ccccc2c1/C=N\NC(=O)Cn1nnc(-c2ccccc2)n1`, for which the inhibition of the nicotinamide effect is 1.83%.

For `CC(Sc1nc(-c2ccccc2)cc(C(F)(F)F)n1)C(=O)Nc1ccc2c(c1)OCO2` (configuration not stated), the inhibition of the nicotinamide effect is -1.2%.

On to `Cc1noc(/C=C/c2ccco2)c1S(=O)(=O)N1CCC(C(=O)Nc2ccc(Cl)cn2)CC1`, for which the inhibition of the nicotinamide effect is 10.7%.

Consider `Cn1c(=O)c(Sc2ccc(Cl)cc2)c(O)c2ccccc21`, for which the inhibition of the nicotinamide effect is 29.7% (active).

Regarding `O=C(Nc1ccc2ccccc2c1)/C(=C/c1cccc(Br)c1)NC(=O)c1ccco1`, the inhibition of the nicotinamide effect is -1.18%.

On to `S=C1Nc2cc(Cl)ccc2Sc2ccccc21`, for which the inhibition of the nicotinamide effect is 2.87%.

In the case of `COC(=O)c1ccccc1OCC(=O)N1CCN(c2ccc(Cl)cc2)CC1`, the inhibition of the nicotinamide effect is -19.3%.

Regarding `Cc1nc2c(C(=O)NCc3cccs3)cnn2c(C)c1Cc1ccc(F)cc1`, the inhibition of the nicotinamide effect is 7.32%.

As for `N#CCSc1nc2ccccc2c(=O)n1-c1ccccc1`, the inhibition of the nicotinamide effect was -7.51%.

As for `CC(C)C(=O)N1CCN(CCN=CC2=C(O)CC(c3ccco3)CC2=O)CC1` (configuration not stated), the inhibition of the nicotinamide effect was -8.76%.

Consider `O=c1nc2s/c(=C\c3ccco3)c(=O)n2nc1Cc1ccccc1`, for which the inhibition of the nicotinamide effect was 26.9% (active).

In the case of `O=C(Oc1ccc([N+](=O)[O-])cc1)c1ccc2ccccc2n1`, the inhibition of the nicotinamide effect is 75.9% (active).

For the compound `COc1ccc([C@H]2[C@H](C(C)=O)N3N=Cc4ccccc4C3C23C(=O)OC(C)(C)OC3=O)cc1` (some centres not stated), the inhibition of the nicotinamide effect was 30.5% (active).

As for `O=C1/C(=C\c2cccnc2)CN(Cc2ccccc2)C/C1=C\c1cccnc1`, the inhibition of the nicotinamide effect was 54.9% (active).

In the case of `Cc1sc(NC(=S)NC(=O)c2cccs2)nc1-c1ccc(CC(C)C)cc1`, the inhibition of the nicotinamide effect was -13.7%.

As to `Cc1c(NC(=S)NCc2ccc(F)cc2)cccc1[N+](=O)[O-]`, the inhibition of the nicotinamide effect was 0.2%.

Turning to `O=C(N/N=C/c1coc2ccccc2c1=O)c1cc2ccccc2o1`, the inhibition of the nicotinamide effect is 19.2%.

Consider `CCN1CCN(C(c2cccnc2)c2cc(Cl)c3cccnc3c2O)CC1` (configuration not stated), for which the inhibition of the nicotinamide effect was 30.4% (active).

In the case of `CCCn1c(=O)c(-c2ccccc2)c(O)c2ccccc21`, the inhibition of the nicotinamide effect was 3.34%.

As for `Cc1cc(Cl)ccc1NC(=S)NCCCN1CCCC1=O`, the inhibition of the nicotinamide effect is 3.7%.

In the case of `COc1ccc(C2=NOC(COC(=O)c3ccc4ccccc4n3)C2)cc1` (configuration not stated), the inhibition of the nicotinamide effect is -3.92%.

Take `Cn1c2ccccc2c(=O)c2c(=O)n(Cc3ccco3)c(COc3ccccc3)nc21`: the inhibition of the nicotinamide effect was 17.5%.

With `O=C(NC(=O)c1ccccc1)NC(=O)c1ccccc1`, the inhibition of the nicotinamide effect was -15.8%.

For the compound `Oc1c(CN2CCN(c3ccc(F)cc3)CC2)cc(Cl)c2cccnc12`, the inhibition of the nicotinamide effect is -13.6%.

With `O=C(CSc1nc2ccccc2o1)N1c2ccccc2Sc2ccc(Cl)cc21`, the inhibition of the nicotinamide effect was -7.73%.

As to `O=C(OCc1ccc(Br)cc1)c1cccc(-c2nnc(-c3ccccc3)o2)c1`, the inhibition of the nicotinamide effect is 10.4%.

Consider `CCCc1cc(=O)[nH]c(SCc2cc(=O)oc3c(C)c(C)ccc23)n1`, for which the inhibition of the nicotinamide effect is 4.9%.

For `CCOC(=O)C(C)Sc1nc2ccccc2c(=O)n1CC1CCCCC1` (configuration not stated), the inhibition of the nicotinamide effect was 8.34%.

For `O=C(CN1C(=O)CCC1=O)Nc1ccc(S(=O)(=O)N2CCOCC2)cc1`, the inhibition of the nicotinamide effect is -14.7%.

Consider `CCOc1ccc2nc(C(=O)N3CCCC(C)C3)sc2c1` (configuration not stated), for which the inhibition of the nicotinamide effect is -4.7%.

As to `O=C(CN1C2=NCCN2c2ccccc21)c1cccs1`, the inhibition of the nicotinamide effect is 0.42%.

For the compound `COc1ccc(-n2c(C)cc(C(=O)COC(=O)c3cc(OC)c(OC)cc3NC(=O)c3cccs3)c2C)cc1`, the inhibition of the nicotinamide effect was 1.08%.

Consider `COC(=O)c1cn(C)c2ccc(S(=O)(=O)N3CC(C)CC(C)C3)cc2c1=O` (configuration not stated), for which the inhibition of the nicotinamide effect is -19.7%.

Turning to `O=S(=O)(ON(c1ccccc1)S(=O)(=O)c1ccccc1)c1ccccc1`, the inhibition of the nicotinamide effect was 43.7% (active).

Turning to `Cc1cccc(CC(=O)N2CCN=C2SCc2ccc([N+](=O)[O-])cc2)c1`, the inhibition of the nicotinamide effect is -1.98%.

Consider `COc1ccc(-c2cc(C(F)(F)F)nc(SCC(=O)Nc3ccc4c(c3)OCO4)n2)cc1OC`, for which the inhibition of the nicotinamide effect was 3.91%.

Regarding `COc1cc(/C=N\NC(=O)c2nonc2N)c(OC)cc1Br`, the inhibition of the nicotinamide effect was 5.5%.

Take `O=C(/C=C/NCc1ccc(F)cc1)c1ccccc1`: the inhibition of the nicotinamide effect is 26.6% (active).

Turning to `Nc1nc(SCC(=O)NNc2c(Cl)cc(Cl)cc2Cl)n[nH]1`, the inhibition of the nicotinamide effect is 1.57%.

Turning to `O=C(/C=C/c1cccc([N+](=O)[O-])c1)NCCSCc1ccco1`, the inhibition of the nicotinamide effect is -4.01%.

Consider `CC(C)Cc1nn2c(=O)cc(O)nc2s1`, for which the inhibition of the nicotinamide effect was 47.1% (active).

Consider `O=C1CCCC(O)=C1N=Nc1ccc2ncsc2c1`, for which the inhibition of the nicotinamide effect was -3.17%.

`Cc1ccc(CC(=O)Nc2ccc(OC(F)F)c(Cl)c2)cc1C`: the inhibition of the nicotinamide effect is 0.1%.

Turning to `Cc1ccc2sc(NNC(=O)c3ccc4c(c3)OCCO4)nc2c1C`, the inhibition of the nicotinamide effect was 0%.

With `CC(C)(C)c1ccc(C(=O)CSc2ncn[nH]2)cc1`, the inhibition of the nicotinamide effect was -10.2%.

`O=C(COC(=O)/C=C/c1nc2ccccc2s1)Nc1ccccc1Oc1ccccc1`: the inhibition of the nicotinamide effect was -1.04%.

Turning to `COc1ccc(C(CC(=O)Nc2ccc(C)cc2)NC(=O)C(F)(F)F)cc1` (configuration not stated), the inhibition of the nicotinamide effect was -0.39%.

For the compound `CC1Cc2ccccc2N1C(=O)Cn1cnc2ccccc2c1=O` (configuration not stated), the inhibition of the nicotinamide effect is 55.5% (active).

In the case of `Cc1c(C2=CCN(S(=O)(=O)c3ccc(Cl)cc3)CC2)c2ccccc2n1C`, the inhibition of the nicotinamide effect is 2.05%.

For `COC(=O)C1=CN(C)C=C(C(=O)OC)C1c1ccc(Cl)cc1Cl`, the inhibition of the nicotinamide effect is -5.36%.
